ChEMBL document CHEMBL1146375, “Synthetic studies on novel benzimidazolopeptides with antimicrobial, cytotoxic and anthelmintic potential” (2007)
Converted amounts (≈) assume the structure as drawn.

How the values were obtained:
Candida albicans [1] = assay: Antifungal activity against Candida albicans MUCC 29 after 48 hrs by disc diffusion method; type: functional
Outline: (§1)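 Agar well diffusion on plates inoculated with spore suspension in normal saline from cultures on Sabouraud's broth. Wells punched and loaded with test samples or griseofulvin at 10 mg mL^-1, with DMSO as negative control. Incubated 48 h at 37 °C.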

Candida albicans [2] = assay: Antifungal activity against Candida albicans MUCC 29 after 48 hrs by tube dilution method; type: functional
Outline: (§2)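 Tube dilution MIC as for bacteria (seven concentrations, 200–3.1 […]), with DMSO in place of DMF. Tubes inoculated with fungal culture and incubated 48 h at 37 °C. MIC read from presence or absence of growth.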

Bacillus subtilis [3] = assay: Antibacterial activity against Bacillus subtilis NCIM 2063 after 18 hrs by disc diffusion method; type: functional
Outline: (§3)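 Modified Kirby-Bauer disc diffusion. Plates inoculated with spore suspension (about 6 × 10⁴ spores mL^-1). Sterile 6 mm paper discs carried test samples at 10 mg mL^-1; ciprofloxacin disc as reference, DMF disc as negative control. Plates held 18 h at 37 °C. Inhibition zone diameters (mm) averaged over triplicate sets.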

Aspergillus niger = assay: Antifungal activity against Aspergillus niger MUCC 177 after 48 hrs by disc diffusion method; type: functional; outline: as §1
Pontoscolex corethrurus [4] = assay: Anthelmintic activity against Pontoscolex corethrurus ICARBC 408 assessed as mean paralyzing time; type: functional
Outline: (§4)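 Earthworms exposed to test suspensions at 2 mg mL^-1 (0.2% w/v), made by triturating compound with Tween 80 (0.5%) and distilled water, then mechanically stirred 30 min. Mebendazole suspension prepared alike as reference. Paralysis and death times recorded; death confirmed by no movement in 50 °C water. Means from triplicate sets.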

Microsporum audouinii [5] = assay: Antifungal activity against Microsporum audouinii MUCC 545 after 48 hrs by tube dilution method; type: functional; outline: as §2
Pseudomonas aeruginosa [6] = assay: Antibacterial activity against Pseudomonas aeruginosa NCIM 2034 after 18 hrs by tube dilution method; type: functional; conditions: NCIM 2034, 18 h
Outline: (§5)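 Tube dilution MIC. Stock diluted in sterile broth to seven concentrations from 200 to 3.1 […]. Each tube inoculated with one loopful of test bacterium and incubated 18 h at 37 °C. MIC read from presence or absence of growth.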

Bacillus subtilis [7] = assay: Antibacterial activity against Bacillus subtilis NCIM 2063 after 18 hrs by tube dilution method; type: functional; conditions: NCIM 2063, 18 h; outline: as §5
Eudrilus [8] = assay: Anthelmintic activity against Eudrilus sp. assessed as mean death time; type: functional
Outline: (§6)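 Earthworms exposed to test suspensions at 2 mg mL−1, prepared by triturating compound with Tween 80 (0.5%) and distilled water, stirring 30 min, then diluting to 0.2% w/v. Mebendazole suspension was made the same way. Death was confirmed by moving worms into 50 °C warm water and looking for movement. Mean death time (min) taken from triplicate sets.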

Trichophyton benhamiae [9] = assay: Antifungal activity against Trichophyton mentagrophytes MUCC 665 after 48 hrs by tube dilution method; type: functional, Arthroderma benhamiae; outline: as §2
Staphylococcus aureus [10] = assay: Antibacterial activity against Staphylococcus aureus NCIM 2079 after 18 hrs by disc diffusion method; type: functional; outline: as §3
Escherichia coli [11] = assay: Antibacterial activity against Escherichia coli NCIM 2065 after 18 hrs by tube dilution method; type: functional; conditions: NCIM 2065, 18 h
Pseudomonas aeruginosa [12] = assay: Antibacterial activity against Pseudomonas aeruginosa NCIM 2034 after 18 hrs by disc diffusion method; type: functional; outline: as §3
Eudrilus [13] = assay: Anthelmintic activity against Eudrilus sp. assessed as mean paralyzing time; type: functional; outline: as §4
Escherichia coli [14] = assay: Antibacterial activity against Escherichia coli NCIM 2065 after 18 hrs by disc diffusion method; type: functional; outline: as §3
Pontoscolex corethrurus [15] = assay: Anthelmintic activity against Pontoscolex corethrurus ICARBC 408 assessed as mean death time; type: functional; outline: as §6
[16] = Anthelmintic activity against Megascoplex konkanensis ICARBC 211 assessed as mean death time; type: functional; outline: as §4
Microsporum audouinii [17] = assay: Antifungal activity against Microsporum audouinii MUCC 545 after 48 hrs by disc diffusion method; type: functional; outline: as §1
Staphylococcus aureus [18] = assay: Antibacterial activity against Staphylococcus aureus NCIM 2079 after 18 hrs by tube dilution method; type: functional; conditions: NCIM 2079, 18 h; outline: as §5
Trichophyton benhamiae [19] = assay: Antifungal activity against Trichophyton mentagrophytes MUCC 665 after 48 hrs by disc diffusion method; type: functional, Arthroderma benhamiae; outline: as §1
[20] = Anthelmintic activity against Megascoplex konkanensis ICARBC 211 assessed as mean paralyzing time; type: functional; outline: as §4

Compound	inhibition zone (IZ) (Candida albicans [1]) [mm]	MIC (Candida albicans [2]) [µg/mL]	inhibition zone (IZ) (Bacillus subtilis [3]) [mm]	inhibition zone (IZ) (Aspergillus niger) [mm]	Time (Pontoscolex corethrurus [4]) [min]	MIC (Microsporum audouinii [5]) [µg/mL]	MIC (Pseudomonas aeruginosa [6]) [µg/mL]	MIC (Bacillus subtilis [7]) [µg/mL]	Time (Eudrilus [8]) [min]	MIC (Trichophyton benhamiae [9]) [µg/mL]	inhibition zone (IZ) (Staphylococcus aureus [10]) [mm]	MIC (Escherichia coli [11]) [µg/mL]	inhibition zone (IZ) (Pseudomonas aeruginosa [12]) [mm]	Time (Eudrilus [13]) [min]	Time (Pontoscolex corethrurus [15]) [min]	TIME [16] [h]	inhibition zone (IZ) (Microsporum audouinii [17]) [mm]	MIC (Staphylococcus aureus [18]) [µg/mL]	inhibition zone (IZ) (Trichophyton benhamiae [19]) [mm]	TIME [20] [h]	also measured
Cc1cc2nc(-c3ccc(C(=O)N[C@@H](CC(C)C)C(=O)NCC(=O)O)cc3)[nH]c2cc1C	19	6 (≈ 13.7 µM)	13	17	36.61	25 (≈ 57.3 µM)	6 (≈ 13.7 µM)	6 (≈ 13.7 µM)	40.24	6 (≈ 13.7 µM)	10	12.5 (≈ 28.6 µM)	23	32.8	48.39	0.671	11	12.5 (≈ 28.6 µM)	14	0.438	inhibition zone (IZ) (Escherichia coli [14]): 17 mm
O=C(O)CNC(=O)CNC(=O)c1cc(-c2nc3ccc([N+](=O)[O-])cc3[nH]2)ccc1O	18	6 (≈ 14.5 µM)	9	17	31.18	6 (≈ 14.5 µM)	6 (≈ 14.5 µM)	25 (≈ 60.5 µM)	36.7	6 (≈ 14.5 µM)	9	12.5 (≈ 30.2 µM)	22	25.5	42.26	0.601	13	12.5 (≈ 30.2 µM)	16	0.451	inhibition zone (IZ) (Escherichia coli [14]): 16 mm
COC(=O)[C@H](Cc1ccc(O)cc1)NC(=O)[C@H](Cc1cnc[nH]1)NC(=O)c1ccc(-c2nc3cc(C)c(C)cc3[nH]2)cc1	16	12.5 (≈ 21.5 µM)	14	16	17.55	25 (≈ 43.1 µM)	12.5 (≈ 21.5 µM)	6 (≈ 10.3 µM)	23.98	6 (≈ 10.3 µM)	10	25 (≈ 43.1 µM)	19	13.49	29.18	0.377	8	12.5 (≈ 21.5 µM)	13	0.228	inhibition zone (IZ) (Escherichia coli [14]): 15 mm
COC(=O)[C@@H](NC(=O)c1cc(I)c(-c2nc3cc(C)c(C)cc3[nH]2)c(I)c1)[C@@H](C)O	19	6 (≈ 9.48 µM)	20	15	40.6	25 (≈ 39.5 µM)	6 (≈ 9.48 µM)	6 (≈ 9.48 µM)	69.45	10 (≈ 15.8 µM)	13	12.5 (≈ 19.7 µM)	23	31.22	78.32	0.987	8	12.5 (≈ 19.7 µM)	10	0.587	inhibition zone (IZ) (Escherichia coli [14]): 16 mm
COC1=CC(=O)C[C@@H](C)[C@]12Oc1c(Cl)c(OC)cc(OC)c1C2=O [GRISEOFULVIN]	20	6 (≈ 17 µM)	–	18	–	6 (≈ 17 µM)	–	–	–	6 (≈ 17 µM)	–	–	–	–	–	–	17	–	20	–	–
COC(=O)CNC(=O)[C@H](Cc1ccc(O)cc1)NC(=O)[C@H](C)NC(=O)c1cc(I)c(-c2nc3cc(C)c(C)cc3[nH]2)c(I)c1	15	6 (≈ 7.29 µM)	15	15	34.13	12.5 (≈ 15.2 µM)	6 (≈ 7.29 µM)	6 (≈ 7.29 µM)	45.3	12.5 (≈ 15.2 µM)	12	12.5 (≈ 15.2 µM)	20	27.42	48.24	0.652	9	12.5 (≈ 15.2 µM)	13	0.472	inhibition zone (IZ) (Escherichia coli [14]): 17 mm
O=C(O)c1cn(C2CC2)c2cc(N3CCNCC3)c(F)cc2c1=O [CIPROFLOXACIN]	–	–	20	–	–	–	6 (≈ 18.1 µM)	6 (≈ 18.1 µM)	–	–	20	12.5 (≈ 37.7 µM)	25	–	–	–	–	12.5 (≈ 37.7 µM)	–	–	–
COC(=O)CNC(=O)CNC(=O)c1cc(-c2nc3ccc([N+](=O)[O-])cc3[nH]2)ccc1O	18	6 (≈ 14 µM)	9	17	31.38	6 (≈ 14 µM)	6 (≈ 14 µM)	25 (≈ 58.5 µM)	36.77	6 (≈ 14 µM)	9	12.5 (≈ 29.2 µM)	22	25.74	42.45	0.608	13	12.5 (≈ 29.2 µM)	15	0.461	inhibition zone (IZ) (Escherichia coli [14]): 16 mm
Cc1cc2nc(-c3c(I)cc(C(=O)N[C@@H](C)C(=O)N[C@@H](Cc4ccc(O)cc4)C(=O)NCC(=O)O)cc3I)[nH]c2cc1C	16	6 (≈ 7.41 µM)	16	15	35.42	12.5 (≈ 15.4 µM)	6 (≈ 7.41 µM)	6 (≈ 7.41 µM)	45.22	12.5 (≈ 15.4 µM)	13	12.5 (≈ 15.4 µM)	23	26.25	47.45	0.676	9	12.5 (≈ 15.4 µM)	15	0.454	inhibition zone (IZ) (Escherichia coli [14]): 18 mm
Cc1cc2nc(-c3ccc(O)c(C(=O)N[C@@H](Cc4c[nH]c5ccccc45)C(=O)N[C@@H](C)C(=O)N[C@@H](Cc4ccc(O)cc4)C(=O)O)c3)[nH]c2cc1C	18	6 (≈ 8.54 µM)	16	17	17.02	12.5 (≈ 17.8 µM)	6 (≈ 8.54 µM)	12.5 (≈ 17.8 µM)	23.98	6 (≈ 8.54 µM)	11	12.5 (≈ 17.8 µM)	22	13.25	29.19	0.377	12	12.5 (≈ 17.8 µM)	15	0.224	inhibition zone (IZ) (Escherichia coli [14]): 18 mm
Cc1cc2nc(-c3ccc(O)c(C(=O)N[C@@H](C)C(=O)N[C@H](C(=O)N[C@@H](C)C(=O)O)C(C)C)c3)[nH]c2cc1C	19	6 (≈ 11.5 µM)	14	17	29.65	6 (≈ 11.5 µM)	6 (≈ 11.5 µM)	6 (≈ 11.5 µM)	36.14	6 (≈ 11.5 µM)	11	25 (≈ 47.7 µM)	21	25.18	41.6	0.57	11	25 (≈ 47.7 µM)	15	0.42	inhibition zone (IZ) (Escherichia coli [14]): 17 mm
COC(=O)Nc1nc2cc(C(=O)c3ccccc3)ccc2[nH]1 [MEBENDAZOLE]	–	–	–	–	17.85	–	–	–	24.05	–	–	–	–	13.54	29.64	0.382	–	–	–	0.231	–
